Series [1] deals with HEK-293T. Description: Cytotoxicity against HEK293T cells assessed as reduction in cell viability measured after 24 hrs by CCK8 assay. In kind it is cell-based, Homo sapiens. As to conditions: for Activity: human, hek-293t. Put shortly: (§1)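 Cells (A549, H460, H1437, PC-3, HGC-27, MDA-MB-231, HEK-293T, L-02) seeded at about 2×10^3/well and grown overnight. Treated 24 h with a peptide concentration series in serum-free medium. Viability by CCK-8; IC50 taken as 50% inhibition versus untreated cells. Average of three experiments, each in triplicate.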

The target in series [2] is T1, Solute carrier family 2, facilitated glucose transporter member 1 (Homo sapiens) (UniProt P11166).
T1 sequence (whole entry): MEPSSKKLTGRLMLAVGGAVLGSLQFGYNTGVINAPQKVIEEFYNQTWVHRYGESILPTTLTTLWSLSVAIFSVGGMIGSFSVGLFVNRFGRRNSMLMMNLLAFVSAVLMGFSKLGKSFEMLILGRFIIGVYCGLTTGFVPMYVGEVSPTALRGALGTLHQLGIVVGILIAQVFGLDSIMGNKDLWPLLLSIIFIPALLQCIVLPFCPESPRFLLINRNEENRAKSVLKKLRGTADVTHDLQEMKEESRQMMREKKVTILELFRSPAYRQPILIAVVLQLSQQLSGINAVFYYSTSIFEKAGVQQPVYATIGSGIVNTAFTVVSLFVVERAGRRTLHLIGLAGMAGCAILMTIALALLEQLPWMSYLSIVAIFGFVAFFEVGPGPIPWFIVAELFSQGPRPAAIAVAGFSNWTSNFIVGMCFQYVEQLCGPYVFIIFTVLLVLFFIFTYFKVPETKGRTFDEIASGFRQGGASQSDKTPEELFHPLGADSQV
Put plainly: Binding affinity to GLUT1 in human A549 cells assessed as cytotoxicity by measuring reduction in cell viability at 12.5 uM measured after 2 hrs in presence of GLUT1 inhibitor STF-31 by CCK8 assay. In kind it is cell-based. A digest of the protocol:
(§2)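 A549 cells at 2×10^3/well, grown overnight, then preincubated 4 h in F12K/10% FBS with or without STF-31 (1 µM final). […] Incubated a further 2 h at 37 °C; viability by CCK-8.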
On the technique in general: Tetrazolium assays rely on reduction of a dye to a coloured formazan, in cell work by metabolically active cells.

In series [3] the target is T1, Solute carrier family 2, facilitated glucose transporter member 1 (Homo sapiens). Description: Binding affinity to GLUT1 in human A549 cells assessed as cytotoxicity by measuring reduction in cell viability at 12.5 uM measured after 2 hrs in absence of GLUT1 inhibitor STF-31 by CCK8 assay. It is filed as cell-based. A digest of the protocol: as §2
Series [4] concerns HEK-293T. Put plainly: Cytotoxicity against HEK293T cells at 12.5 uM measured after 2 hrs by LDH release assay. Conditions: human. In kind it is cell-based. Background: Release of lactate dehydrogenase indicates damage to the cell membrane.
Series [5] has as its target T1, Solute carrier family 2, facilitated glucose transporter member 1 (Homo sapiens). Description: Binding affinity to GLUT1 in human A549 cells assessed as cytotoxicity by measuring reduction in cell viability at 15 uM by trypan blue staining-based assay. Put shortly:
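A549 cells stained with trypan blue after peptide treatment at 15 µM. Dead cells appear blue and live cells unstained; live cells were counted.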

Series [6] has the same target. Put plainly: Binding affinity to GLUT1 in human A549 cells assessed as cytotoxicity at 12.5 uM measured after 2 hrs by LDH release assay. In kind it is cell-based. A digest of the protocol: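 A549 cells at 2×10^3/well, allowed to adhere overnight, then exposed to peptide over a concentration series for 2 h. LDH release measured with a kit, absorbance at 490 nm. 1% Triton X-100 taken as 100% release; n=3.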

Series [7] shares this target. Put plainly: Binding affinity to GLUT1 in human A549 cells assessed as cytotoxicity by measuring reduction in cell viability measured after 24 hrs by CCK8 assay. In kind it is cell-based. Put shortly:
as §1

pIC50: −log10 of the molar value. Calls of active or inactive are those of the source. No cut-off for these calls is given here. *1 amine or outer side, *2 acyl side, *3 side chain or, on linkers, in order; H or OH if unused. Where a SMILES comes first, the peptide text is derived from it. The star is where a group is joined. X4 = CC(=O)N[C@H]1[C@H](OCCCN*)O[C@H](CO)[C@@H](O)[C@@H]1O; X3 = OC[C@H]1O[C@H](OCCCN*)[C@@H](O)[C@@H](O)[C@@H]1O; X1 = OC[C@H]1O[C@@H](OCCCN*)[C@H](O)[C@@H](O)[C@H]1O; X2 = O[C@@H]1[C@@H](O)[C@H](OCCCN*)OC[C@@H]1O; Glutaryl = O=C(CCCC(=O)[*:2])[*:1]

`CC[C@H](C)[C@H](NC(=O)[C@H](Cc1ccccc1)NC(=O)[C@H](CCCNC(=N)N)NC(=O)[C@H](C)NC(=O)[C@@H](NC(=O)[C@H](CO)NC(=O)[C@H](CCCNC(=N)N)NC(=O)[C@H](CCSC)NC(=O)[C@H](C)NC(=O)[C@H](CCCNC(=N)N)NC(=O)[C@H](Cc1ccccc1)NC(=O)[C@H](Cc1c[nH]c2ccccc12)NC(=O)CNC(=O)[C@H](CCCNC(=N)N)NC(=O)CCCC(=O)NCCCO[C@@H]1O[C@H](CO)[C@H](O)[C@H](O)[C@H]1O)[C@@H](C)CC)C(=O)N[C@@H](C)C(=O)N[C@@H](CCCNC(=N)N)C(=O)N[C@@H](CCC(=O)O)C(=O)N[C@@H](CCCNC(=N)N)C(=O)N[C@@H](CC(C)C)C(=O)N[C@@H](CCCNC(=N)N)C(=O)N[C@@H](CCC(=O)O)C(=O)N[C@@H](Cc1cnc[nH]1)C(=O)N[C@@H](CC(C)C)C(=O)O` ({X1-Glutaryl}-RGWFRAMRSIARFIARERLREHL-OH): the pIC50 (commonly the negative decadic logarithm of the IC50, by convention in mol/L) with HEK-293T [1] (Homo sapiens, HEK-293T) is 5.08. The outcome in series [2], in series [3], in series [5] and in series [6] was Active. Moreover, in the series with HEK-293T [4], the Activity result was “Toxic”.

As for `CC[C@H](C)[C@H](NC(=O)[C@H](Cc1ccccc1)NC(=O)[C@H](CCCNC(=N)N)NC(=O)[C@H](C)NC(=O)[C@@H](NC(=O)[C@H](CO)NC(=O)[C@H](CCCNC(=N)N)NC(=O)[C@H](CCSC)NC(=O)[C@H](C)NC(=O)[C@H](CCCNC(=N)N)NC(=O)[C@H](Cc1ccccc1)NC(=O)[C@H](Cc1c[nH]c2ccccc12)NC(=O)CNC(=O)[C@H](CCCNC(=N)N)NC(=O)CCCC(=O)NCCCO[C@@H]1OC[C@H](O)[C@H](O)[C@H]1O)[C@@H](C)CC)C(=O)N[C@@H](C)C(=O)N[C@@H](CCCNC(=N)N)C(=O)N[C@@H](CCC(=O)O)C(=O)N[C@@H](CCCNC(=N)N)C(=O)N[C@@H](CC(C)C)C(=O)N[C@@H](CCCNC(=N)N)C(=O)N[C@@H](CCC(=O)O)C(=O)N[C@@H](Cc1cnc[nH]1)C(=O)N[C@@H](CC(C)C)C(=O)O` ({X2-Glutaryl}-RGWFRAMRSIARFIARERLREHL-OH), the outcome in series [2], in series [3], in series [5] and in series [6] was Active. The Activity entry in the series on HEK-293T [4] is on record as “Toxic”.

For `CC[C@H](C)[C@H](NC(=O)[C@H](Cc1ccccc1)NC(=O)[C@H](CCCNC(=N)N)NC(=O)[C@H](C)NC(=O)[C@@H](NC(=O)[C@H](CO)NC(=O)[C@H](CCCNC(=N)N)NC(=O)[C@H](CCSC)NC(=O)[C@H](C)NC(=O)[C@H](CCCNC(=N)N)NC(=O)[C@H](Cc1ccccc1)NC(=O)[C@H](Cc1c[nH]c2ccccc12)NC(=O)CNC(=O)[C@H](CCCNC(=N)N)NC(=O)CCCC(=O)NCCCO[C@H]1O[C@H](CO)[C@@H](O)[C@H](O)[C@@H]1O)[C@@H](C)CC)C(=O)N[C@@H](C)C(=O)N[C@@H](CCCNC(=N)N)C(=O)N[C@@H](CCC(=O)O)C(=O)N[C@@H](CCCNC(=N)N)C(=O)N[C@@H](CC(C)C)C(=O)N[C@@H](CCCNC(=N)N)C(=O)N[C@@H](CCC(=O)O)C(=O)N[C@@H](Cc1cnc[nH]1)C(=O)N[C@@H](CC(C)C)C(=O)O` ({X3-Glutaryl}-RGWFRAMRSIARFIARERLREHL-OH), the Activity entry in the series with HEK-293T [1] is reported as “Non-Toxic”. Besides, the outcome in series [7] and in series [5] was inactive.

In the case of `CC[C@H](C)[C@H](NC(=O)[C@H](Cc1ccccc1)NC(=O)[C@H](CCCNC(=N)N)NC(=O)[C@H](C)NC(=O)[C@@H](NC(=O)[C@H](CO)NC(=O)[C@H](CCCNC(=N)N)NC(=O)[C@H](CCSC)NC(=O)[C@H](C)NC(=O)[C@H](CCCNC(=N)N)NC(=O)[C@H](Cc1ccccc1)NC(=O)[C@H](Cc1c[nH]c2ccccc12)NC(=O)CNC(=O)[C@H](CCCNC(=N)N)NC(=O)CCCC(=O)NCCCO[C@@H]1O[C@H](CO)[C@@H](O)[C@H](O)[C@H]1NC(C)=O)[C@@H](C)CC)C(=O)N[C@@H](C)C(=O)N[C@@H](CCCNC(=N)N)C(=O)N[C@@H](CCC(=O)O)C(=O)N[C@@H](CCCNC(=N)N)C(=O)N[C@@H](CC(C)C)C(=O)N[C@@H](CCCNC(=N)N)C(=O)N[C@@H](CCC(=O)O)C(=O)N[C@@H](Cc1cnc[nH]1)C(=O)N[C@@H](CC(C)C)C(=O)O` ({X4-Glutaryl}-RGWFRAMRSIARFIARERLREHL-OH), the Activity entry with HEK-293T [1] is given as “Non-Toxic”. Besides, the result in series [7] and in series [5] was inactive.

The values are drawn from ChEMBL document CHEMBL4334452, “Monosaccharide Analogues of Anticancer Peptide R-Lycosin-I: Role of Monosaccharide Conjugation in Complexation and the Potential of Lung Cancer Targeting and Therapy” (J Med Chem, 2019).
